Bioassay records: PubChem, several laboratories
Most compounds without a hit are left out; they make up all but 5.4% or so of the library.
SKKanGAS inh: S. pyogenes SKKanGAS growth inhibitors in kanamycin, primary screen, streptokinase expression inhibitor project, SKKanGAS strain, BacTiter-Glo luminescence | 6 h | inhibition, % at 7.5 µM | hit rate 1.3% among 300,000;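 active means mean replicate score, as percent of positive control median, at least 50; inconclusive means mean below 50 but one replicate at or above 50; inactive means mean and every replicate below 50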;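 further: strain carries kanamycin resistance gene driven by streptokinase promoter and grows in 40 µg/ml kanamycin; loss of luminescence reflects streptokinase promoter inhibition or plain growth inhibition; 0% = median of DMSO wells and 100% = positive control at its reference dose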
T cruzi inh: inhibitors of intracellular T. cruzi growth, primary screen, luminescence, NIH3T3 host cells; T. cruzi beta-gal in NIH3T3, 90 h; inhibition, % (concentration not given with the values); hit rate 1.4% among 300,000; AID 1885, 2009;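 active means mean inhibition across valid replicates above about 55%, limit read from the data; inconclusive means mean below that limit but half or more replicates reach it; inactive means mean below it, under half of replicates reach it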;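 further: signal also drops with host cell toxicity which is not excluded here; 0% = plate median of DMSO wells and 100% = zero luminescence signal; higher percent means less beta-gal luminescence so fewer parasites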
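Material: NIH/3T3 host cells with β-galactosidase reporter T. cruzi; Input: 5,000 host fibroblasts per well; Medium: DMEM, 2% fetal bovine serum; Compound: 50 nL DMSO compound solution per well; Schedule: 3 h host attachment, then at least 90 h co-culture; Detection: luminescent β-galactosidase signal after 60 min lysis.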
CSC inhib: cancer stem cell viability inhibitors, primary screen, luminescence | inhibition, % at 7.5 µM | cancer stem cell-like cells viability | AID 2717, 2010 | hit rate 1.1% among 300,000; in the data active means inhibition above about 75%; inconclusive means no clear call, values can overlap the other calls; tested in HMLE shEcad cells
Mdm2-MdmX inh: inhibitors of human Mdm2-MdmX association, primary screen, cell-based, luminescence, split luciferase, SaOS-2, uHTS | Protein Mdm4 (Homo sapiens) + E3 ubiquitin-protein ligase Mdm2 (Homo sapiens), … | SaOS-2 split-luciferase Mdm2/MdmX complementation | inhibition, % at 8 µM | hit rate 3% among 330,000;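 active means inhibition of at least 50% at 8 µM in the primary screen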
aSyn UTR inh: MLPCN primary screen, SNCA 5' untranslated region; alpha-synuclein 5'UTR reporter, inhibitor activity; inhibition, % (tested at 7.5 µM); hit rate 0.82% among 300,000; AID 1813, 2009; in the data active means inhibition above about 60%; inconclusive means no clear call, values can overlap the other calls;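 further: H4 neuroglioblastoma cells stably carrying SNCA 5'UTR luciferase fusion; 0% = DMSO wells and 100% = positive control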
Mdm2 MdmX conf: Mdm2-MdmX complex disruptors, retested hits, confirmation, luminescence, single concentration; shares compounds with Mdm2-MdmX inh; Mdm2-MdmX binding, luminescent assay; inhibition, % at 8 µM; hit rate 55% among 10,000; AID 489028, 2010; in the data active means inhibition above about 40%
FLuc counter: full-length luciferase signal inhibition, confirmation, counter-screen for Mdm2/MdmX interaction inhibitor project, cell-based, single concentration, SaOS-2; shares compounds with Mdm2-MdmX inh; SaOS-2 full-length luciferase counterscreen, luminescence; inhibition, % at 8 µM; hit rate 77% among 6,200; AID 504607, 2011;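 active means mean inhibition at 8 µM reaching about 37%, which flags the compound as non-specific, limit read from the data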;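 further: p53-null SaOS-2 cells with luciferase driven by a doxycycline-inducible promoter; compound on cells about two nights before reading with doxycycline added after day one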
The depositor's hits bear a star; ? = inconclusive; / = not tested or not shown.

SMILES	SKKanGAS inh	T cruzi inh	CSC inhib	Mdm2-MdmX inh	aSyn UTR inh	Mdm2 MdmX conf	FLuc counter
Cc1cc(C)cc(N2C(=O)NC(=O)/C(=C/c3cccn3-c3ccc(Cl)cc3)C2=O)c1	8	-21	75*	66*	-27	17	/
Cc1ccc(C[n+]2c(-c3ccc(C)cc3)cc(-c3ccc(C)cc3)cc2-c2ccc(C)cc2)cc1	106*	47	-5	100*	95*	98*	8
CC(=O)O[C@@]12CO[C@@H]1C[C@H](O)[C@@]1(C)C(=O)[C@H](O)C3=C(C)[C@@H](OC(=O)[C@H](O)[C@@H](NC(=O)c4ccccc4)c4ccccc4)C[C@@](O)([C@@H](OC(=O)c4ccccc4)C12)C3(C)C (stereo partly drawn)	8	55*	60	54*	114*	63*	50*
CC1(O)CCN2C(=O)CCc3cccc1c32 (stereo not drawn)	/	/	/	21	/	/	/
O=C(N/N=C/c1c(O)n(CCC2=CCCCC2)c(=S)[nH]c1=O)c1ccccc1	97*	1	29	25	-24	/	/
C=C1C(=O)O[C@@H]2C[C@@H](C)[C@@H]3C4OC4C(=O)[C@@]3(C)[C@@H](O)[C@H]12 (stereo partly drawn)	-5	46	75*	101*	-221	100*	5
CC(=O)N(C1=NCCCS1)c1ccccc1Cl	3	-10	-12	25	26	/	/
Cn1c(O)c(/C=N/NC(=O)c2ccncc2)c(=O)[nH]c1=S	1	-19	-6	7	22	/	/
CCCCCP(=O)(O)c1ccccc1	7	-11	-6	-13	1	/	/
NC(N)=N/N=C/c1ccc(N(c2ccccc2)c2ccccc2)cc1	105*	42	110*	97*	138*	100*	30
COC(=O)C1=C(c2cc3ccccc3o2)C[C@@H]2CC[C@H]1N2C(=O)NCc1ccccc1	-5	-3	-15	15	-5	/	/
CC(C)OC(=O)Cc1ccccc1	/	/	-11	11	/	/	/
O=C(O)CN1C(=O)CN=C(c2ccccn2)c2cc(Cl)ccc21	-1	-10	-5	9	1	/	/
O=c1c2ccccc2nc(/C=C/c2ccccc2O)n1-c1ccccc1O	17	11	45	82*	-12	56*	63*
O=C(Nc1cccc(C(F)(F)F)c1)OC1CN2CCC1CC2 (stereo not drawn)	1	-3	/	3	-22	/	/
CCCCCSc1cc(OC)c(CCN)cc1OC	2	13	7	16	19	/	/
CCC(=NCCN1CCOCC1)c1c(O)n(C2CCCCC2)c(=O)[nH]c1=O	0	-6	2	15	5	/	/
Cc1c(NP(=O)(C(C)(C)C)C(C)(C)C)c(=O)n(-c2ccccc2)n1C	13	-18	5	-12	-8	/	/
CC1Oc2cc3c(-c4c(O)cc(O)c5c(O)c6c(cc45)OC(C)C(C)C6=O)c(O)cc(O)c3c(O)c2C(=O)C1C (stereo not drawn)	107*	-48	-3	89*	87*	73*	22
Cc1ccc2c(c1)C1CN(C)CCC1N2C(=O)c1cn(-c2ccccc2)nc1-c1ccccc1 (stereo not drawn)	-3	53	15	73*	3	36	76*
Cc1ccc(S(=O)(=O)N(C)N=O)cc1	/	/	-10	-9	/	/	/
Cc1ccc2c(c1)C1CN(C)CCC1N2C(=O)Nc1cccc(C(F)(F)F)c1 (stereo not drawn)	6	29	-6	55*	4	37	65*
[Cl][Pt+2][Cl].[NH-]C1CCCCC1[NH-] (stereo not drawn)	/	/	-5	1	/	/	/
CC1CCC(C(C)C)C(OC(=O)Cn2c(COc3ccccc3)[n+](C)c3ccccc32)C1 (stereo not drawn)	19	73*	98*	98*	66*	96*	54*
C/C(=N\Nc1ccccc1)c1c(O)n(Cc2ccccc2)c(=O)[nH]c1=O	2	-2	110*	10	3	/	/
SMILES	SKKanGAS inh	T cruzi inh	CSC inhib	Mdm2-MdmX inh	aSyn UTR inh	Mdm2 MdmX conf	FLuc counter
CC(C)CNC(=O)c1c(N)n(Cc2ccc3c(c2)OCO3)c2nc3ccccc3nc12	23	23	69	61*	19	15	/
CC(C)c1oc(=O)cc2c1[C@@H](O)[C@H]1OC(=O)[C@@]3(C)CC[C@@H](O)[C@@]2(C)C13 (stereo partly drawn)	3	7	16	63*	10	61*	65*
CCN1CCN(c2cc(N3CCCC3)c([N+](=O)[O-])cc2F)CC1	-1	28	64	-4	-33	/	/
Nc1ccccc1C(=O)OCc1ccc([N+](=O)[O-])cc1	-3	-14	15	2	-83	/	/
Cc1ccc2c(c1)C1CN(C)CCC1N2C(=O)c1ccc(Br)o1 (stereo not drawn)	-5	18	1	17	30	/	/
CCCC/C(C)=C/[C@@H](NP(=O)(c1ccccc1)c1ccccc1)c1ccccc1	73*	40	114*	36	12	/	/
CCN(CC)CCCN=C(C)c1c(O)n(C2CCCCC2)c(=O)[nH]c1=O	2	65*	/	-14	-2	/	/
CC(=O)O[C@H]1C(=O)[C@@]2(C)C([C@H](OC(=O)c3ccccc3)[C@]3(O)C[C@H](OC(=O)[C@H](O)[C@@H](NC(=O)Cc4ccccc4)c4ccccc4)C(C)=C1C3(C)C)[C@]1(OC(C)=O)CO[C@@H]1C[C@@H]2O (stereo partly drawn)	1	41	-6	66*	93*	66*	42*
CCNC(=S)N1CCn2cccc2C1c1cccnc1 (stereo not drawn)	-3	30	-21	8	-2	/	/
CCCCCCOc1ccc(CN2CCN(CCO)CC2)cc1	-2	52	83*	6	15	/	/
CCCC[C@@H](C)C[C@@H](C)C(=O)N(C)[C@@H](CC(C)C)C(=O)N[C@H](C(=O)N(C)[C@H](C(=O)N1C[C@@H](O)C[C@H]1C(=O)N1C(=O)C=C[C@@H]1C)C(C)C)C(C)OC(C)=O (stereo partly drawn)	/	/	/	95*	/	97*	55*
C#C[C@]1(O)CC[C@H]2[C@@H]3CCC4=Cc5nc6nc7ccccc7n6cc5C[C@]4(C)[C@H]3CC[C@@]21C	/	/	39	55*	/	2	/
COC(=O)c1cn(C(=O)c2cccc3ccccc23)c2ccccc12	3	-38	62	64*	25	56*	53*
